Our source for the CC50, selectivity ratio and Activity values is ChEMBL document CHEMBL5385953, “Antiviral Rotenoids and Isoflavones Isolated from Millettia oblata ssp. teitensis” (J Nat Prod, 2024).

Structures are written as SMILES. Active and inactive are the calls of the source. No cut-off for these calls is given here.

The subject of series [1] is HEp-2. The experiment in a line: Cytotoxicity against human HEp-2 cells measured after 3 days by CellTiter 96 aqueous one solution assay (Rvb >100 microM). The class given is functional. Particulars: HEp-2, 72 h, time 3 day.
Series [2] can be described thus: Selectivity index, ratio of CC50 for human HEp-2 cells to IC50 for Human respiratory syncytial virus infected in human HEp-2 cells. It counts as toxicity, cell-based. Particulars: read-out: Ratio CC50/IC50.
Series [3] deals with HEp-2. The experiment in a line: Cytostatic activity against human HEp-2 cells assessed as poor cell staining at 4.0 to 100 uM measured after 3 days by CellTiter 96 aqueous one solution assay. The conditions noted are these: dose 4-100 µM, time 3.0 day. The class given is functional, cell-based.
Series [4] concerns HEp-2. Put plainly: Cytostatic activity against human HEp-2 cells assessed as poor cell staining at 100 uM measured after 3 days by CellTiter 96 aqueous one solution assay. Particulars: time 3.0 day. The class given is functional, cell-based.
Series [5] relates to HEp-2. The experiment in a line: Cytostatic activity against human HEp-2 cells assessed as poor cell staining at 20 uM measured after 3 days by CellTiter 96 aqueous one solution assay. The class given is functional, cell-based. Particulars: time 3.0 day. An outline of the steps:
(§1)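 Compound-treated HEp-2 cells (grown in DMEM with 8% fetal calf serum and 292 μg/mL L-glutamine) were examined by microscopy alongside the tetrazolium viability assay. Cytostatic effects were scored as poor cell proliferation, altered cell shape or poor cell staining.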

The test system of series [6] is HEp-2. Put plainly: Cytostatic activity against human HEp-2 cells assessed as poor cell staining at 0.8 to 4.0 uM measured after 3 days by CellTiter 96 aqueous one solution assay. The class given is functional, cell-based. Particulars: dose 0.8-4 µM, time 3.0 day. An outline of the steps:
as §1

Series [7] relates to HEp-2. The experiment in a line: Cytostatic activity against human HEp-2 cells assessed as poor cell proliferation at 100 uM measured after 3 days by CellTiter 96 aqueous one solution assay. It counts as functional, cell-based. The conditions noted are these: time 3.0 day. An outline of the steps: as §1
Series [8] deals with HEp-2. The experiment in a line: Cytostatic activity against human HEp-2 cells assessed as poor cell staining at 4.0 uM measured after 3 days by CellTiter 96 aqueous one solution assay. It counts as functional, cell-based. The conditions noted are these: time 3.0 day.

Regarding `CC(C)=CCOc1ccc(-c2coc3c4c(ccc3c2=O)OC(C)(C)C=C4)cc1`, the CC50 in the series on HEp-2 [1] was more than 100 µM. In addition, the selectivity ratio in series [2] was more than 47.6. Besides, the result in the series with HEp-2 [3] was Active.

`CC(C)=CCOc1ccc(-c2coc3c4c(cc(O)c3c2=O)OC(C)(C)C=C4)cc1` displayed a half-maximal cytotoxic concentration (CC50) in the series on HEp-2 [1] of more than 100 µM. Further, the outcome with HEp-2 [4] was Active.

With `COc1ccc2c(=O)c(-c3cc4c(cc3OC)OCO4)coc2c1`, the result with HEp-2 [5] was Active. Molecule `COc1ccc2c(c1)O[C@@H]1COc3cc4c(cc3[C@@H]1C2=O)OCO4` displayed a CC50 in the series on HEp-2 [1] of more than 100 µM.

As for `COc1cc2c(cc1OC)[C@]1(O)C(=O)c3ccc4c(c3O[C@@H]1CO2)C=CC(C)(C)O4`, in the series with HEp-2 [6], the outcome was Active. For `COc1ccc2c(c1)O[C@@H]1COc3cc4c(cc3[C@]1(O)C2=O)OCO4`, the result with HEp-2 [5] was Active.

`NC(=O)c1ncn([C@@H]2O[C@H](CO)[C@@H](O)[C@H]2O)n1` [RIBAVIRIN] returned a 50% cytotoxic concentration (CC50) in the series on HEp-2 [1] of more than 100 µM. Further, the result in the series on HEp-2 [7] was Active. Molecule `COc1cc2c(cc1-c1coc3c4c(c(OC)cc3c1=O)OC(C)(C)C=C4)OCO2` [ICHTHYNONE] had a CC50 with HEp-2 [1] of 91 µM. In addition, the outcome in the series on HEp-2 [5] was Active.

`COc1ccc2c(=O)c(-c3cc(OC)c4c(c3OC)OCO4)coc2c1` registered a CC50 in the series with HEp-2 [1] of more than 100 µM. Turning to `COc1cc2c(cc1OC)[C@@H]1C(=O)c3ccc4c(c3O[C@@H]1CO2)C=CC(C)(C)O4` [DEGUELIN], the selectivity ratio in series [2] came out at 61.6. For the same molecule, the outcome with HEp-2 [8] was Active.

In the series on HEp-2 [1], `COc1cc2c(cc1-c1coc3cc(O)ccc3c1=O)OCO2` [CUNEATIN] registered a 50% cytotoxic concentration (CC50) of more than 100 µM. `COc1ccc2c(c1)O[C@@H]1COc3cc(OC)c(OC)cc3[C@]1(O)C2=O`: in the series with HEp-2 [5], the outcome was Active. The molecule `COc1cc2c(cc1OC)C(=O)[C@@]1(O)c3cc4c(cc3OC[C@H]1O2)OCO4` had a CC50 in the series with HEp-2 [1] of more than 100 µM. The same measure, in the same setting: with `COc1ccc2c(c1)O[C@@H]1COc3c(cc(OC)c4c3OCO4)[C@@H]1C2=O` the figure was more than 100 µM.

In the series with HEp-2 [1], `COc1c(O[C@@H]2O[C@H](CO[C@H]3O[C@H](C)[C@@H](O)[C@H](O)[C@@H]3O)[C@@H](O[C@@H]3O[C@H](CO[C@H]4O[C@H](C)[C@@H](O)[C@H](O)[C@@H]4O)[C@@H](O)[C@H](O)[C@H]3O)[C@H](O)[C@H]2O)cc2c(=O)c(-c3ccc4c(c3)OCO4)coc2c1OC` displayed a CC50 of more than 100 µM. With `CC1(C)C=Cc2c(ccc3c(=O)c(-c4ccc5c(c4)OCO5)coc23)O1`, the CC50 in the series with HEp-2 [1] was more than 100 µM.
